A selection: hits, their analogues and other compounds. The true share with any hit is near 2.2%.
697 NFkB inh: inhibitors of PMA/ionomycin-induced NF-kB reporter, 697 cells, primary screen, B-cell NF-kB inhibitor project, cell-based, luminescence, uHTS. 697 B-cell NF-kB luciferase reporter, 16 h. inhibition, % at 4 µM. hit rate 0.33% among 330,000; in the data active means inhibition above about 35%
FGF22 binding: binders of human FGF22 protein, primary screen, FGF22 synaptogenesis inhibitor project, biophysical, thermal shift, single point; Fibroblast growth factor 22 (Homo sapiens), Q9HCT0; hit rate 1.5% among 340,000; activity (Tm shift, normalised), % at 9.99 µM; recombinant FGF22 thermal shift, SYPRO orange fluorescence; percent of sucrose octasulfate shift, DMSO zero;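 active means mean Tm shift, scaled 0 neutral to 100 positive control, at about 1.3% or above, every replicate too, limit read from the data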
NR2E3 ag-1: NR2E3 agonists in two-hybrid cells, primary screen, cell-based, luminescence, CHO-S, Gal4-NCOR/VP16-NR2E3. inhibition of corepressor binding, % at 3.98 µM. Photoreceptor-specific nuclear receptor (Homo sapiens), Q9Y5X4. luciferase. hit rate 0.35% among 360,000;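 active means inhibition above the mean of all tested compounds plus 3 SD, cut at about 70% in these data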;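 further: 0% = DMSO with NR2E3 transfected cells and 100% = cells lacking NR2E3 construct; higher means lower luciferase signal from less NR2E3 corepressor binding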
NR2E3 ag-2: inhibitors of NR2E3-RetCOR corepressor binding, primary screen, NR2E3 agonist project, biochemical, TR-FRET, GST-NR2E3, biotin-RetCOR. AID 2300, 2010. hit rate 0.12% among 320,000. Photoreceptor-specific nuclear receptor (Homo sapiens), Q9Y5X4. 1536-well. inhibition of corepressor binding, % at 4.78 µM;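 active means percent inhibition above the cutoff of mean plus 3 SD of all tested compounds, set per screening campaign, cut at about 20% in these data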;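 further: 0% = DMSO wells and 100% = biotin wells as full block of FRET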
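Material: NR2E3–RetCOR corepressor complex / Incubation: Compound–protein incubation for 5 h at 4 °C / Dosing: compound at 4.8 µM, single dose / Detection: time-resolved FRET / Benchmarks: high control biotin, low control 0.6% DMSO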
Jurkat NFkB inh: inhibitors of induced NF-kB luciferase reporter, primary screen, TCR NF-kB activation inhibitor project, cell-based, luminescence, uHTS | inhibition, % at 4 µM | hit rate 0.53% among 330,000 | Jurkat, PMA/ionomycin-induced NF-kB luciferase reporter; in the data active means inhibition above about 50%
miR122 inh: miR-122 Renilla sensor signal increase in Huh7, primary screen, miR-122 inhibitor project, cell-based, single point, plate reader; activation (reporter increase), % at 12.5 µM; Huh7 miR-122 Renilla luciferase sensor, 48 h; neutral wells = 0, positive control = 100; hit rate 0.3% among 340,000; AID 602342, 2012;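 active means mean replicate activation score at least 90 and every replicate individually at or above 90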;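 further: higher luciferase means less miR-122 activity so hits act as miR-122 inhibitors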
NR2E3 ag confirm: NR2E3 agonists, confirmation, biochemical, TR-FRET; shares compounds with NR2E3 ag-2; cell-free NR2E3 corepressor release, 5 h; activation (reported as inhibition), % at 3.98 µM; hit rate 39% among 360; AID 2379, 2010; in the data active means activation above about 20%
PPARg-NCOR2 ctr: agonists of PPARg-NCOR2 corepressor interaction, counter-screen for NR2E3 agonist project, biochemical, TR-FRET | shares compounds with NR2E3 ag-2 | TR-FRET PPARg-NCOR2 coregulator interaction | inhibition, % at 3.98 µM | hit rate 45% among 360; in the data active means inhibition above about 20%;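 further: 0% = DMSO vehicle and 100% = wells without protein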
* = called active by the depositor; [ ] = dose if it differs, or a comment.

CCOc1ccccc1N1CCN(C(=O)c2ccncc2)CC1 was read as 697 NFkB inh -22.0, NR2E3 ag-1 5.6, NR2E3 ag-2 0.9 and Jurkat NFkB inh -22.4.
Screening COc1cccc(CNC(=O)COC(=O)/C(C#N)=C/c2ccc(N(C)C)cc2)c1 returned 697 NFkB inh -3.4, FGF22 binding -0.3, NR2E3 ag-1 -21.0, NR2E3 ag-2 30.7*, Jurkat NFkB inh 1.9, NR2E3 ag confirm 36.0* and PPARg-NCOR2 ctr 35.5*.
For CO[C@H]1CN(C)C(=O)c2cc(NS(=O)(=O)c3ccc(-c4ccccc4)cc3)ccc2OC[C@@H](C)NC[C@@H]1C the results were FGF22 binding -0.4 and miR122 inh 1.1[16.7 µM].
COc1cc(NC(=O)c2cccs2)c(OC)cc1NC(=O)c1cccs1 was read as 697 NFkB inh -5.7, NR2E3 ag-1 -8.8, NR2E3 ag-2 -0.5, Jurkat NFkB inh -16.2 and miR122 inh -0.1.
`COc1ccccc1-c1cc(C(=O)N/N=C/c2sccc2C)c2ccccc2n1` gave 697 NFkB inh 9.9, NR2E3 ag-1 -27.6, NR2E3 ag-2 -0.9, Jurkat NFkB inh 15.5 and miR122 inh -4.2.
`O=C(O)CCCN1C(=O)/C(=C/C=C/c2ccco2)SC1=S` gave 697 NFkB inh -4.1, FGF22 binding 0.1, NR2E3 ag-1 -12.4, NR2E3 ag-2 32.4*, Jurkat NFkB inh 1.3, NR2E3 ag confirm -5.7 and PPARg-NCOR2 ctr 20.0*.
For CCCNC(=O)[C@@H]1[C@@H](CO)[C@@H]2Cn3c(ccc(-c4ccccc4)c3=O)[C@@H]2N1CC the results were FGF22 binding -0.2 and miR122 inh -1.1[16.7 µM].
For CN(C)CCCN1C(=O)C(O)=C(C(=O)c2cc3ccccc3o2)C1c1ccccc1 (stereo not given) the results were 697 NFkB inh 10.0, NR2E3 ag-1 -18.4, NR2E3 ag-2 30.3*, Jurkat NFkB inh 7.8, miR122 inh 0.9, NR2E3 ag confirm 27.2* and PPARg-NCOR2 ctr 28.3*.
For COc1cccc(-c2noc(C3CCCN(C(=O)CC(C)(C)C)C3)n2)c1 (stereo not given) the results were 697 NFkB inh -3.7, FGF22 binding 0.1, NR2E3 ag-1 -88.4, NR2E3 ag-2 1.2, Jurkat NFkB inh -24.4 and miR122 inh 4.2.
For CCCCC1=CC2=C(c3ccco3)C(=O)C(C)(OC(=O)c3ccc(OC)cc3)C(=O)C2=CN1c1ccc(OC)cc1 (stereo not given) the results were 697 NFkB inh 17.3, NR2E3 ag-1 -20.4, NR2E3 ag-2 33.7*, Jurkat NFkB inh 1.2, miR122 inh -2.5, NR2E3 ag confirm -3.1 and PPARg-NCOR2 ctr 5.3.
For CO[C@@H](CN(C)S(=O)(=O)c1ccc(Cl)cc1)[C@H](C)CN(Cc1ccccc1Cl)[C@H](C)CO the results were FGF22 binding 0.0.
For CC(C)C(=O)Nc1ccc2c(c1)C(=O)N(C)[C@H]1CC[C@@H](CC(=O)Nc3ccccc3)O[C@@H]1CO2 the results were FGF22 binding -0.1 and miR122 inh 1.4[16.7 µM].
For CCc1cccc(NC(=O)Cn2c(=O)c3cccn3c3ccccc32)c1 the results were 697 NFkB inh 6.0, FGF22 binding -0.2, NR2E3 ag-1 -4.0, NR2E3 ag-2 26.1*, Jurkat NFkB inh -22.4, miR122 inh 9.7, NR2E3 ag confirm 10.4 and PPARg-NCOR2 ctr 11.6.
Cc1ccc(-c2c3c([nH]c(=S)c2C#N)CCCC3)o1 was read as 697 NFkB inh -2.3, NR2E3 ag-1 -7.5, NR2E3 ag-2 48.6*, Jurkat NFkB inh 1.6, miR122 inh -22.9, NR2E3 ag confirm 82.3* and PPARg-NCOR2 ctr 75.0*.
`COc1cccc2c1NC(C(=O)O)C1CC=CC21` (stereo not given) gave 697 NFkB inh -9.1, NR2E3 ag-1 -0.1, NR2E3 ag-2 22.5*, Jurkat NFkB inh 7.6, NR2E3 ag confirm 5.4 and PPARg-NCOR2 ctr 13.9.
Screening CC(C)CC#Cc1ccc2c(c1)O[C@H](CN(C)Cc1ccccn1)[C@@H](C)CN([C@H](C)CO)S2(=O)=O returned FGF22 binding -0.1 and miR122 inh 11.0[16.7 µM].
Screening CC(C)(CNCc1ccccc1)NS(=O)(=O)c1ccccc1 returned 697 NFkB inh 8.7, FGF22 binding 0.0, NR2E3 ag-1 -16.6, Jurkat NFkB inh -2.1 and miR122 inh -9.6.
COc1cc2oc(=O)c(Br)c(C)c2c(OC)c1OC was read as 697 NFkB inh 24.0, NR2E3 ag-1 -10.9, NR2E3 ag-2 19.8*, Jurkat NFkB inh -21.7, miR122 inh -1.0, NR2E3 ag confirm 7.9 and PPARg-NCOR2 ctr 5.7.
Screening Cc1cccc(C)c1NC(=O)CN(C)C(=O)C1CCN(c2ncnc3sc(C)c(C)c23)CC1 returned 697 NFkB inh 6.6, FGF22 binding -0.2, NR2E3 ag-1 -2.9, NR2E3 ag-2 0.6, Jurkat NFkB inh 18.7 and miR122 inh -10.5.
Cc1ccc(NC(=O)CCCCCC2NC(=O)NC2C)cc1 (stereo not given) was read as 697 NFkB inh 13.9, FGF22 binding 0.2, NR2E3 ag-1 -18.7, NR2E3 ag-2 86.8*, Jurkat NFkB inh -2.8, miR122 inh 5.4, NR2E3 ag confirm 90.5* and PPARg-NCOR2 ctr 91.6*.
For O=C(O)CC(C(=O)O)N1C(=O)/C(=C/C=C/c2ccco2)SC1=S (stereo not given) the results were 697 NFkB inh 9.0, FGF22 binding 0.1, NR2E3 ag-1 -44.5, NR2E3 ag-2 39.0*, Jurkat NFkB inh 4.4, miR122 inh -6.7, NR2E3 ag confirm 35.6* and PPARg-NCOR2 ctr -5.9.
Screening C[C@@H]1CN([C@H](C)CO)C(=O)Cc2cc(NS(C)(=O)=O)ccc2O[C@H]1CN(C)Cc1ccc(Cl)c(Cl)c1 returned FGF22 binding -0.3 and miR122 inh -7.5[16.7 µM].
Screening CCOC(=O)CCCc1sc(N)nc1-c1[nH]c(=O)[nH]c1C returned 697 NFkB inh -0.9, NR2E3 ag-1 -15.9, NR2E3 ag-2 47.9*, Jurkat NFkB inh 12.7, miR122 inh -2.8, NR2E3 ag confirm 11.8 and PPARg-NCOR2 ctr -2.6.
